High-throughput results (PubChem)
An excerpt weighted towards active compounds, which were near 2.9% of everything screened.
SENP7 inh – inhibitors of human SENP7 protease | Q9BQF6 | recombinant SENP7, Z-RLRGG-aminoluciferin luminescence, 40 min | inhibition, % at 5 µM | 330,000 compounds, 1.5% hits | AID 434973;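 active means inhibition above about 50% at the single test dose, limit read from the data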;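 further: plate controls were DMSO with enzyme for no effect and no enzyme buffer wells for full effect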
SENP1 inh – blocks the human SENP1 SUMO protease catalytic domain | recombinant SENP1 catalytic domain, CyPet-SUMO1-YPet FRET cleavage | 360,000 compounds, 0.21% hits | inhibition, % at 10 µM | Q9P0U3;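 active means inhibition at least 30% at 10 µM, raw YFP signal under a set limit, fluorescence ratio 0.5 to 1.5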;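 further: 0% = enzyme with DMSO and 100% = no enzyme wells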
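System: Recombinant human SENP1 catalytic domain, His6-tagged | Incubation: Enzyme reaction for 50 min at room temperature, dark | Medium: Tris pH 8 with BME, BSA, NP40 and catalase | Also added: 25 nM SUMO1 FRET substrate | Compound: 10 µM single point, 0.5% DMSO | Measured by: FRET fluorescence in CFP and YFP emission channels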
SENP8 block-1 – SENP8 (human) protease inhibition; Q96LD8; recombinant SENP8, Nedd8 substrate fluorescence; inhibition, % at 20 µM; 360,000 compounds, 0.64% hits; in the data active means inhibition mostly above about 40%, no sharp cut-off; inactive means mostly below about 27%
HSP90 inh – blocks HSP90-mediated luciferase refolding in reticulocyte lysate. 290,000 compounds, 0.91% hits. AID 1789. inhibition, % at 5.6 µM. Rabbit reticulocyte lysate, luciferase refolding luminescence, 3 h;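 active means inhibition above the screen-wide mean plus 3 SD, computed separately per campaign, cut at about 16% in these data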;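 further: 0% = DMSO wells and 100% = 60 µM geldanamycin wells; inhibitors lower the luminescence because luciferase stays unfolded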
SENP6 block – SENP6 protease inhibition; Q9GZR1; Recombinant SENP6 catalytic domain, aminoluciferin luminescence; inhibition, % at 10 µM; 330,000 compounds, 1.8% hits;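 active means inhibition above about 50% at the single tested dose, limit read from the data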;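 further: plate controls were DMSO wells with enzyme for no effect and DMSO wells lacking enzyme for full effect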
SENP8 block-2 – SENP8 protease inhibition; inhibition, % at 10 µM; purified SENP8, Z-RLRGG-aminoluciferin cleavage, luminescence; 330,000 compounds, 1.2% hits; in the data active means inhibition above about 50%
HSP90 inh confirm – HSP90 inhibition, confirmation assay; AID 1846; rabbit reticulocyte lysate, luciferase refolding luminescence, 3 h; shares compounds with HSP90 inh; inhibition, % at 5.9 µM; 2,300 compounds, 64% hits; in the data active means inhibition above about 18%;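 further: 0% = vehicle wells and 100% = reference inhibitor wells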
FLuc counter – blocks native firefly luciferase in HSP90 counter-screen; shares compounds with HSP90 inh; purified native firefly luciferase, luminescence; inhibition, % at 5.9 µM; 2,300 compounds, 48% hits; AID 1847;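 active means inhibition above the mean inhibition of all tested sample wells plus 3 SD, cut at about 10% in these data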;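 further: 0% = DMSO with luciferase and 100% = wells lacking luciferase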
Target sequence (P08659 whole entry, looked up): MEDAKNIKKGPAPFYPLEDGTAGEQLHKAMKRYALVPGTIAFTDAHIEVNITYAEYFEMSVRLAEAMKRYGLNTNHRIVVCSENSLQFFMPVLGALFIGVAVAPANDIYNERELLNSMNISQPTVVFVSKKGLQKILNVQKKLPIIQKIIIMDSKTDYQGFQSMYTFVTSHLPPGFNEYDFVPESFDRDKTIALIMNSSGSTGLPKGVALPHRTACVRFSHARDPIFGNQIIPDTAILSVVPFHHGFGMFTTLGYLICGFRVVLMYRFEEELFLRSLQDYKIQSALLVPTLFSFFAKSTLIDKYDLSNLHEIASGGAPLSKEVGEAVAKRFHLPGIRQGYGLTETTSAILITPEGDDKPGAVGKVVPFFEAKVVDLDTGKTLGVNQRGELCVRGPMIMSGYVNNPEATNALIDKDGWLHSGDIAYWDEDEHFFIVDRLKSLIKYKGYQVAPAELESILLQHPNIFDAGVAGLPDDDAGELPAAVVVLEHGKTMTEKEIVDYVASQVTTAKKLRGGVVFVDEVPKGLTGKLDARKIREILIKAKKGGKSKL
SENP8 conf – human SENP8 inhibition, confirmed | shares compounds with SENP7 inh | 6,200 compounds, 40% hits | AID 488912 | Recombinant SENP8, Z-RLRGG-aminoluciferin luminescence, 60 min | inhibition, % at 12.5 µM;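 active means mean inhibition across replicates above about 50%, limit read from the data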
SENP6 conf – human SENP6 inhibition, confirmed. AID 488915. shares compounds with SENP7 inh. recombinant SENP6, Z-RLRGG-aminoluciferin luminescence. inhibition, % at 12.5 µM. 6,200 compounds, 58% hits
SENP7 confirm – confirmation of human SENP7 protease inhibitors | shares compounds with SENP7 inh | recombinant SENP7, Z-RLRGG-aminoluciferin luminescence, 40 min | 6,200 compounds, 69% hits | inhibition, % at 12.5 µM
Casp3 SENP sel – selectivity test for SENP inhibitors: human caspase-3 inhibition; AID 488918; inhibition, % at 12.5 µM; 6,200 compounds, 60% hits; shares compounds with SENP7 inh; purified caspase-3, Z-DEVD-aminoluciferin luminescence, 60 min;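 active means mean inhibition above about 50%, limit read from the data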;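 further: plate controls were enzyme with DMSO for no effect and wells without caspase-3 for full effect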
SENP luc ctr – luminescence interference (SENP counter-screen) | shares compounds with SENP7 inh | inhibition, % at 12.5 µM | AID 488919 | Pre-incubated SENP8/Z-RLRGG-aminoluciferin, luciferase luminescence interference | 6,200 compounds, 39% hits;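 active means mean inhibition above about 50% when retested at one dose, limit read from the data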;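 further: plate controls were DMSO wells with completed reaction for no effect and substrate without enzyme for full effect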
* = called active by the depositor; . = no result shown.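 How the source made its calls, unless noted: active means mean inhibition above about 50% in the one-dose retest (limit read from the data); inactive means the rest.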

SMILES	SENP7 inh	SENP1 inh	SENP8 block-1	HSP90 inh	SENP6 block	SENP8 block-2	HSP90 inh confirm	FLuc counter	SENP8 conf	SENP6 conf	SENP7 confirm	Casp3 SENP sel	SENP luc ctr
Cc1cccc(OCC(=O)Nc2nccs2)c1C	96*	-3	1	27*	95*	90*	29*	14*	89*	92*	100*	94*	87*
COc1ccc2c(c1OC)CN(C)CCc1cc3c(cc1C(O)C2)OCO3 (centres undefined)	4	0	19	1	-1	-3	.	.	.	.	.	.	.
COc1ccc2nc(N3C(=O)CNC3=S)sc2c1	43	-2	-13	4	43	29	.	.	.	.	.	.	.
Cc1cc(/C=C2\SC(=S)N(C)C2=O)c(C)n1-c1ccc(O)cc1	-9	-32	15	60*	79*	58*	82*	82*	36	84*	92*	.	23
COc1ccc2nc(NC(=O)Cc3cccs3)sc2c1	11	-16	17	1	2	5	.	.	.	.	.	.	.
COc1cc(OC)cc(OC(=O)C2CCN(C(=O)c3ccc(Cl)cc3)CC2)c1	-2	-2	9	.	-9	9	.	.	.	.	.	.	.
CN(C)c1ccc(-c2nc3ccccc3n2C)cc1	96*	1	-261	28*	91*	89*	64*	53*	96*	98*	102*	98*	96*
COc1ccc(C(=O)Nc2ccc3c(c2)OCCO3)cc1	-15	1	22	28*	73*	70*	46*	27*	81*	81*	97*	91*	83*
O=C(O)c1cccc(NC(=S)N/N=C/c2ccccn2)c1	77*	3	-7	35*	48	62*	61*	49*	77*	76*	95*	37	75*
COc1cccc(/C=N/Nc2nccnc2Cl)c1O	100*	2	-12	55*	97*	96*	72*	59*	98*	99*	102*	98*	88*
O=C(O)c1ccc(N/N=C/c2cc(Br)cs2)cc1	100*	-30	-29	50*	99*	97*	70*	71*	98*	99*	102*	46	97*
COc1ccc(/C=N/Nc2ccc(C(=O)O)cc2)cc1Br	100*	-2	-330	60*	95*	97*	76*	76*	99*	100*	102*	98*	98*
COc1ccc(C(=O)O)cc1S(=O)(=O)N1CCSCC1	-2	0	8	-3	-10	-6	.	.	.	.	.	.	.
Cc1cc(C(=O)Nc2nnc(C(F)(F)F)s2)no1	10	0	-22	0	-7	-6	.	.	.	.	.	.	.
CC1(C(=O)NCc2ccccc2Br)CCN1Cc1ccc2ccccc2c1 (centres undefined)	.	1	13	.	.	.	.	.	.	.	.	.	.
Cc1ccccc1-c1nc(-c2ccccn2)no1	100*	-1	13	46*	97*	96*	86*	82*	98*	99*	102*	98*	98*
CC1(c2nnnn2Cc2ccccc2)CCC(=O)N1CC1CCCCC1 (centres undefined)	.	3	2	.	.	.	.	.	.	.	.	.	.
Cc1ccc(-c2nnc(Nc3ccccc3)o2)cc1	4	2	-90	36*	97*	95*	81*	71*	-2	93*	75*	87*	37
CCN(CC)c1ncnc2c1ncn2[C@H]1CN(Cc2ccc(-c3ccccc3)cc2)C[C@@H](CO)O1	.	-3	7	.	.	.	.	.	.	.	.	.	.
CCOC(=O)c1sc(NC(=O)Nc2ccccc2F)nc1C	93*	1	-10	37*	77*	67*	76*	71*	17	23	62*	62*	16
C[C@@H]1CN([C@H](C)CO)C(=O)c2cc(Br)cnc2O[C@@H]1CN(C)C(=O)Nc1ccccc1	.	1	1	.	.	.	.	.	.	.	.	.	.
COc1ccc(-c2csc(C)n2)cc1OC	-15	1	11	2	1	-15	.	.	.	.	.	.	.
Cc1ccc(C(=O)O/N=C(\N)c2ccccn2)cc1	101*	4	9	78*	99*	98*	86*	94*	99*	99*	102*	98*	88*
O=C(NC(=S)Nc1cccc([N+](=O)[O-])c1)C1CCCCC1	-1	2	11	1	-15	-1	.	.	.	.	.	.	.
COCC(C)n1c(C)cc(C(=O)COC(=O)c2n[nH]c3ccccc23)c1C (centres undefined)	30	0	16	47*	55*	21	48*	45*	48	42	67*	47	48
SMILES	SENP7 inh	SENP1 inh	SENP8 block-1	HSP90 inh	SENP6 block	SENP8 block-2	HSP90 inh confirm	FLuc counter	SENP8 conf	SENP6 conf	SENP7 confirm	Casp3 SENP sel	SENP luc ctr
Cc1ccc(S(=O)(=O)NCC(=O)OC(C)C(=O)NC(=O)NC2CCCCC2)cc1C (centres undefined)	-4	1	8	.	-2	-12	.	.	.	.	.	.	.
Cc1cccc2c1cnn2C(=O)Nc1ccc(Br)cc1F	-4	0	14	0	8	-3	.	.	.	.	.	.	.
COc1ccc(-c2csc(NC(=S)NC(=O)/C=C/c3ccco3)n2)cc1OC	.	2	31	6	.	.	.	.	.	.	.	.	.
Cc1ccc(N=Nc2c(N)[nH]n3c(=O)cc(C)nc23)cc1	.	2	33	-2	.	.	.	.	.	.	.	.	.
CC1(c2nnc(Cc3ccccc3)o2)CC(c2c(Cl)cccc2Cl)=NO1 (centres undefined)	1	2	16	.	2	4	.	.	.	.	.	.	.
O=c1c2ccccc2sc2nc(CCl)nn12	.	2	-18	.	.	.	.	.	.	.	.	.	.
Cc1ccc(-c2cc(C(=O)N3CCCCCC3)no2)cc1	47	0	7	23*	61*	49	29*	20*	18	36	24	18	-2
